Common to all, as to type: functional
One test deals with HCT-116. Put plainly: Cytotoxicity against human HCT116 cells. In outline: (§1)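 Read-out is growth inhibition of human cancer cell lines. GI50 is taken as the compound concentration giving 50% growth inhibition.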
A further test concerns HOP-62. Nature of the test: Cytotoxicity against human HOP62 cells. An outline of the steps:
as §1

Another test concerns DU-145. Put plainly: Cytotoxicity against human DU145 cells. An outline of the steps: as §1
In a further test the test system is SN12C. Put plainly: Cytotoxicity against human SN12C cells. In outline:
as §1

The test system of a further test is UACC-62. Put plainly: Cytotoxicity against human UACC62 cells. An outline of the steps:
as §1

The next test deals with OVCAR-3. Put plainly: Cytotoxicity against human OVCAR-3 cells.
The test system of a further test is MDA-MB-435. Put plainly: Cytotoxicity against human MDA-MB-435 cells.
Another test concerns SF-539. Put plainly: Cytotoxicity against human SF539 cells. In outline: as §1

This note sets out measurements from ChEMBL document CHEMBL1148768, “Nitrated indenoisoquinolines as topoisomerase I inhibitors: a systematic study and optimization” (2007).

In general, GI50 refers to the concentration giving 50% growth inhibition.

With `O=C1c2ccccc2-c2c1c1ccccc1c(=O)n2CCCn1ccnc1`, the GI50 worked out at 1410 nM with HCT-116; 2690 nM in the test with HOP-62; 1410 nM with DU-145; 1660 nM with SN12C; 790 nM in the test on UACC-62; 1660 nM with OVCAR-3.
For the compound `COc1ccc2c(c1)C(=O)c1c-2n(CCCN(C)C)c(=O)c2cc([N+](=O)[O-])ccc12`, the GI50 in the test with HCT-116, in the test on HOP-62, with MDA-MB-435, in the test with DU-145, with SN12C and in the test on UACC-62 was less than 10 nM each time. In addition, the GI50 in the test on OVCAR-3 is 28 nM; in the test on SF-539 it was less than 10 nM.
With `[N-]=[N+]=NCCCn1c2c(c3ccc([N+](=O)[O-])cc3c1=O)C(=O)c1ccccc1-2`, the concentration for 50% growth inhibition (GI50) in the test with SF-539 was found to be 79400 nM.
Consider `COc1ccc2c(c1)C(=O)c1c-2n(CCCN=[N+]=[N-])c(=O)c2ccccc12`, for which the GI50 with HCT-116 was 26900 nM; in the test on HOP-62, 33900 nM; with MDA-MB-435, 64600 nM; in the test with DU-145, 61700 nM; in the test on SN12C, greater than 100000 nM; in the test on UACC-62 it was 75900 nM. In addition, the GI50 came to 52500 nM with OVCAR-3 and 44700 nM with SF-539.
For the compound `COc1ccc2c(c1)C(=O)c1c-2n(CCCN)c(=O)c2cc([N+](=O)[O-])ccc12`, the GI50 in the test with HCT-116 was less than 10 nM.
Turning to `COc1ccc2c(c1)C(=O)c1c-2n(CCCN(C)C)c(=O)c2ccccc12`, the concentration for 50% growth inhibition (GI50) in the test on HCT-116 was 102 nM; in the test with HOP-62 it was 78 nM; in the test with MDA-MB-435, 617 nM; in the test with DU-145, 257 nM; in the test with SN12C, 245 nM; in the test with UACC-62, 1000 nM. Also, the values for the GI50 with OVCAR-3 and in the test with SF-539 were 427 nM and 240 nM, respectively.
As to `NCCCn1c2c(c3ccccc3c1=O)C(=O)c1ccccc1-2`, the GI50 with HCT-116 is 180 nM; in the test with MDA-MB-435, 780 nM; with DU-145, 220 nM; in the test on SN12C, 160 nM; in the test with UACC-62, 260 nM; in the test on OVCAR-3 it was 1380 nM. In addition, the GI50 with SF-539 amounted to 250 nM.
`O=C1c2ccccc2-c2c1c1ccccc1c(=O)n2CCCNCCO`: the GI50 with HOP-62 was found to be 195 nM; in the test on MDA-MB-435 it was 490 nM; in the test on DU-145 it was 174 nM; in the test with SN12C, 269 nM; with UACC-62, 178 nM; with OVCAR-3, 550 nM. In the test on SF-539, this compound came in with a GI50 of 550 nM.
Take `O=C1c2ccccc2-c2c1c1ccccc1c(=O)n2CCCN1CCOCC1`: the GI50 in the test on HOP-62 was 3720 nM; in the test on MDA-MB-435 it was greater than 100000 nM; in the test with DU-145 it was 7240 nM; in the test on SN12C, 21400 nM; in the test on UACC-62 it was 5370 nM; with OVCAR-3 it was 16600 nM. In the test on SF-539, this compound returned a GI50 of 3470 nM.
As to `COc1ccc2c(c1)C(=O)c1c-2n(CCCNCCO)c(=O)c2cc([N+](=O)[O-])ccc12`, the GI50 in the test with HOP-62 is less than 10 nM; with MDA-MB-435, less than 10 nM; in the test with DU-145 it was less than 10 nM; with SN12C, 12 nM; in the test with UACC-62, less than 10 nM; in the test on OVCAR-3, less than 10 nM. In the test on SF-539, this compound yielded a GI50 of less than 10 nM.
In the case of `COc1ccc2c(c1)C(=O)c1c-2n(CCCn2ccnc2)c(=O)c2ccccc12`, the GI50 in the test on HCT-116 was 110 nM; with HOP-62 it was 56 nM; in the test on MDA-MB-435, 646 nM; in the test with DU-145 it was 204 nM; with SN12C, 676 nM; in the test on UACC-62, 71 nM. The GI50 worked out at 1660 nM in the test on OVCAR-3 and 178 nM in the test on SF-539.
Take `COc1ccc2c(c1)C(=O)c1c-2n(CCCN2CCOCC2)c(=O)c2cc([N+](=O)[O-])ccc12`: the GI50 with HCT-116, in the test on HOP-62, with MDA-MB-435, in the test on SN12C, in the test with UACC-62 and in the test with OVCAR-3 was less than 10 nM throughout.
For `COc1ccc2c(c1)C(=O)c1c-2n(CCCI)c(=O)c2cc([N+](=O)[O-])ccc12`, the 50% growth inhibitory concentration (GI50) with HCT-116 was 46 nM; in the test on MDA-MB-435 it was 1480 nM; with DU-145, 34 nM; with SN12C, 309 nM; in the test on UACC-62 it was 148 nM; in the test with OVCAR-3, 3020 nM. In the test on SF-539, the GI50 was 58 nM.
On to `O=C1c2ccccc2-c2c1c1ccc([N+](=O)[O-])cc1c(=O)n2CCCN1CCOCC1`, for which the GI50 in the test on HCT-116 was determined as 38 nM; with HOP-62, 21 nM; in the test with MDA-MB-435, 1230 nM; with DU-145, 85 nM; in the test on SN12C, 309 nM; in the test with UACC-62, 380 nM. This compound also showed a 50% growth inhibitory concentration (GI50) in the test on SF-539 of 95 nM.
As to `COc1ccc2c(c1)C(=O)c1c-2n(CCCn2ccnc2)c(=O)c2cc([N+](=O)[O-])ccc12`, the GI50 in the test on HCT-116, in the test on HOP-62, with MDA-MB-435, with DU-145, with SN12C and with UACC-62 was less than 10 nM in each case. The values for the concentration for 50% growth inhibition (GI50) with OVCAR-3 and in the test with SF-539 were 20 nM and less than 10 nM, respectively.
In the case of `COc1cc2c3c(n(C)c(=O)c2cc1OC)-c1cc2c(cc1C3=O)OCO2`, the GI50 in the test on HCT-116 is 35000 nM; in the test with HOP-62 it was 1300 nM; with MDA-MB-435, 96000 nM; in the test with DU-145 it was 37000 nM; in the test with SN12C it was 68000 nM; with UACC-62, 4200 nM.
Take `[N-]=[N+]=NCCCn1c2c(c3ccccc3c1=O)C(=O)c1ccccc1-2`: in the test with DU-145, it took 29500 nM to inhibit growth by half (GI50).
For the compound `O=C1c2ccccc2-c2c1c1ccc([N+](=O)[O-])cc1c(=O)n2CCCNCCO`, the GI50 is 27 nM in the test with HCT-116; 31 nM in the test with HOP-62; 1070 nM in the test on MDA-MB-435; greater than 100000 nM in the test on DU-145; 229 nM in the test on SN12C; 200 nM in the test on UACC-62. Further, the GI50 in the test on OVCAR-3 is 1350 nM; with SF-539 it was greater than 100000 nM.
In the test with SF-539, `NCCCn1c2c(c3ccc([N+](=O)[O-])cc3c1=O)C(=O)c1ccccc1-2` came in with a GI50 of 302 nM.
Regarding `COc1ccc2c(c1)C(=O)c1c-2n(CCCNCCO)c(=O)c2ccccc12`, the GI50 stood at 44 nM with HCT-116; 26 nM with HOP-62; 389 nM in the test with MDA-MB-435; 55 nM in the test on DU-145; 158 nM in the test with SN12C; 550 nM with UACC-62. In addition, the GI50 in the test with OVCAR-3 stood at 417 nM; in the test on SF-539, 112 nM.
For `O=C1c2ccccc2-c2c1c1ccc([N+](=O)[O-])cc1c(=O)n2CCCBr`, the GI50 was 3470 nM in the test on HCT-116 and greater than 100000 nM with SF-539.
Regarding `COc1ccc2c(c1)C(=O)c1c-2n(CCCN)c(=O)c2ccccc12`, the GI50 with HCT-116 was less than 10 nM; in the test with HOP-62 it was less than 10 nM; with MDA-MB-435, 59 nM; in the test with DU-145, 14 nM; in the test on SN12C it was less than 10 nM; in the test with OVCAR-3 it was 28 nM. Further, it took 38 nM to inhibit growth with SF-539 by half (GI50).
Turning to `COc1ccc2c(c1)C(=O)c1c-2n(CCCN2CCOCC2)c(=O)c2ccccc12`, the GI50 was 1260 nM in the test on HCT-116; 1410 nM in the test with HOP-62; 4680 nM with MDA-MB-435; 2290 nM in the test on DU-145; 4070 nM in the test with SN12C; 1580 nM in the test with UACC-62. Further, the GI50 in the test on OVCAR-3 was 2690 nM; with SF-539, 1950 nM.
